Series [1] in a line: Susceptibility of compound to hydrolysis at 37 degrees C at pH 5.0 acetate medium. The class given is ADME. In a few lines: (§1)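 Prodrug (100 μM final, from 1 mM stock in 10% aqueous DMSO) is incubated at 37 °C in pH 7.4 phosphate buffer (150 mM NaCl, 4 mM NaH₂PO₄, 25 mM NaHCO₃) or pH 5.0 acetate (150 mM NaCl, 10 mM NaOAc). Half-life of ester disappearance is found by HPLC as the mean of two determinations.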

Series [2] relates to Plasmodium berghei. Kind of series: Parasitaemia (%) on day 4 in Plasmodium berghei infected mice (Mus musculus) at 40 mg/kg intraperitoneal dose. The class given is functional. In a few lines:
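Female Swiss CD-1 mice (four-week-old, 20–25 g, three per group) are infected ip with about 10⁷ P. berghei ANKA 65 parasitized erythrocytes from a donor. On the day of infection they receive 40 mg/kg orally in 100% DMSO, then daily ip for 4 days. Parasitemia is counted daily. Controls get DMSO only.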

The test system of series [3] is Plasmodium falciparum. Kind of series: Effective dose against chloroquine-resistant Plasmodium falciparum FcB1R. The class given is functional. To be noted: read-out: ED50. The method, boiled down: (§2)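 Asynchronous cultures in human erythrocytes (0.5% parasitemia, 1% hematocrit) received serially diluted drug, DMSO ≤0.1%. After 24 h at 37 °C, 0.5 μCi [3H]hypoxanthine was added and incubation continued another 24 h. Growth inhibition was taken versus drug-free control, ED50 read from the concentration–response curve, and reported as mean of ≥3 independent experiments.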

Series [4] concerns Mus musculus. In words: Percentage excess MST, when used as the chlorohydrate in mice infected with Plasmodium berghei (i.p., 40 mg/kg). Type of series: functional. Conditions: route intraperitoneal. In a few lines:
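Female Swiss CD-1 mice (four weeks, 20–25 g), three per group, were infected ip with about 10^7 P. berghei ANKA parasitized erythrocytes. Dosing was 40 mg/kg in 100% DMSO, given orally at infection, then ip over the following 4 days. Parasitemia was counted daily. Activity was scored as percentage excess mean survival time over DMSO-treated infected controls.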

Series [5] is described as follows: Susceptibility of compound to hydrolysis at 37 degrees C at pH 7.4 phosphate buffer. The class given is ADME. In a few lines:
as §1

The nature of series [6]: Susceptibility of compound to hydrolysis at 37 degrees C for RPMI-10% human serum. The class given is ADME. To be noted: RPMI with 10% human serum. In a few lines:
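Prodrug (100 μM final, from 1 mM stock in 10% aqueous DMSO) is held in RPMI with 10% human serum at 37 °C and sampled from 0 to 77.5 h. Samples are mixed with EtOH plus internal reference, centrifuged, and the supernatant is analysed by HPLC. Half-life of ester disappearance is the mean of two determinations.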

Series [7] deals with Plasmodium falciparum. In words: In vitro efficacy for chloroquine-resistant Plasmodium falciparum K1. To be noted: read-out: ED50 (the source's name). Type of series: functional. In a few lines: as §2
The test system of series [8] is Plasmodium falciparum. In words: In vitro efficacy for chloroquine-resistant Plasmodium falciparum W2. Conditions: read-out: ED50 (the source's name). Type of series: functional. The method, boiled down: as §2
In series [9] the test system is Plasmodium falciparum. Kind of series: In vitro efficacy for chloroquine-resistant Plasmodium falciparum FcB1. Type of series: functional. To be noted: read-out: ED50 (the source's name). In a few lines:
as §2

Series [10] relates to Plasmodium falciparum. Kind of series: In vitro efficacy for chloroquine-sensitive Plasmodium falciparum Thai. Conditions: read-out: ED50 (the source's name).
Series [11] relates to Plasmodium falciparum. In words: In vitro efficacy for chloroquine-sensitive Plasmodium falciparum D6. Conditions: read-out: ED50 (the source's name).
Series [12] has as its system Plasmodium falciparum. In words: In vitro efficacy for chloroquine-sensitive Plasmodium falciparum F32. To be noted: read-out: ED50 (the source's name).

pEC50: −log10 of the molar value.

In the case of `CC1=C(CCCCC(=O)OCc2cc(NC(=O)CN3CCCCC3)cc(Nc3ccnc4cc(Cl)ccc34)c2)C(=O)c2c(O)cccc2C1=O`, the half-life in [1], in [5] and in [6] was > 80 h in each case. The compound further came in with a Parasitaemia in [2] of 9%. Further, the pEC50 in series [3] is 7.54. The “Excess MST” value in series [4] is listed as 39%.
In the case of `CCN(CC)CCCC(C)Nc1ccnc2cc(Cl)ccc12` (configuration not stated) [CHLOROQUINE], the pEC50 in [7] is 6.74; in series [8], 6.76; in series [9] it was 6.90; in series [10], 7.84; in series [11], 7.27; in series [12], 7.72.

The values are drawn from ChEMBL document CHEMBL1134294, “A prodrug form of a Plasmodium falciparum glutathione reductase inhibitor conjugated with a 4-anilinoquinoline” (J Med Chem, 2001).
